Compound activity: PubChem BioAssay, several laboratories
Runt-SMMHC FRET: Runt domain-CBFb-SMMHC interaction inhibition; Q01196+Q13951; Cerulean-Runt/Venus-CBFb-SMMHC FRET ratio 530/480, 1 h; inhibition, % at 20 µM; 0.74% of 220,000 active;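 active = mean inhibition across duplicate retests at 20 µM reaching about 50%, limit read from the data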;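 note: 0% = DMSO wells and 100% = wells with excess untagged CBFb-SMMHC; inhibitors lower the FRET ratio by blocking Runt binding to CBFb-SMMHC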
Target sequence (Q01196 whole entry, looked up, the tested form may be a part): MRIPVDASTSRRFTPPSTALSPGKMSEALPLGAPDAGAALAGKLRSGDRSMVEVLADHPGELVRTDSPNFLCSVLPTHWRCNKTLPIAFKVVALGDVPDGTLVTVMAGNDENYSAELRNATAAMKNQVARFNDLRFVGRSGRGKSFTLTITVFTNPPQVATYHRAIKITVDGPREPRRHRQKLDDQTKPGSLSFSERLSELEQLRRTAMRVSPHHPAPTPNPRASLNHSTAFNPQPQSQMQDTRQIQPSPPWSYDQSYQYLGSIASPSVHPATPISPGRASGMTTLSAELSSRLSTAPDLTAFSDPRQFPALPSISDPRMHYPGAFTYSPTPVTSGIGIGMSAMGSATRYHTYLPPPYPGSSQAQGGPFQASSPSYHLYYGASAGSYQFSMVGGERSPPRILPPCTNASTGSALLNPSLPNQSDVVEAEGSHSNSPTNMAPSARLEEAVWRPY
Target sequence (Q13951 whole entry, looked up, the tested form may be a part): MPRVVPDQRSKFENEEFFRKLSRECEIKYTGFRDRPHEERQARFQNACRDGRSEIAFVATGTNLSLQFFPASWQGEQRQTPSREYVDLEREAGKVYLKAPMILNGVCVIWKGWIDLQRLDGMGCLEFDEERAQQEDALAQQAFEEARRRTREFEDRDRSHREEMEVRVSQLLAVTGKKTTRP
VIM-2 inhibitor: blocks Pseudomonas aeruginosa VIM-2 metallo-beta-lactamase; 0.89% of 290,000 active; inhibition, % at 5.6 µM; purified VIM-2, nitrocefin hydrolysis, epi-absorbance fluorescence; AID 1527;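 active = inhibition above the mean of all tested compounds plus 3 SD, cutoff set per screening run, cut at about 7.5% in these data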;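 note: red hydrolysis product quenches plate fluorescence so inhibitors raise well fluorescence; 0% = enzyme with DMSO and 100% = DMSO without enzyme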
Runt-CBFb FRET: inhibitors of human RUNX1 Runt domain binding to CBFb | Q01196+Q13951 | Cerulean-Runt/Venus-CBFb FRET ratio 530/480, 1 h | inhibition, % at 20 µM | 0.46% of 220,000 active | AID 1496;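 active = inhibition over about 50% at 20 µM in the single-dose screen, limit read from the data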;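 note: 0% = DMSO wells and 100% = excess unlabeled CBFb competitor control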
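System: Cerulean-labeled Runt domain protein | Quantity: 100 nM of each labeled protein | Schedule: 1 h compound exposure, room temperature | Detection: Fluorescence energy transfer, 422 nm excitation, 530/480 nm emission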
IMP-1 inhibitor: inhibitors of Pseudomonas aeruginosa IMP-1 metallo-beta-lactamase; 0.45% of 290,000 active; inhibition, % at 5.6 µM; purified IMP-1, nitrocefin hydrolysis, epi-absorbance fluorescence;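 active = inhibition above the mean plus 3 SD of all compounds in the same screening run, cut at about 4.5% in these data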;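 note: 0% = IMP-1 with DMSO and 100% = DMSO wells lacking enzyme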
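System: purified IMP-1; amount: IMP-1 0.2 nM before substrate addition; compound: single dose, 5.6 µM; times: 25 °C, 15 min preincubation, 25 min reaction; signal: Epi-absorbance via hydrolysed-nitrocefin quenching of white-plate fluorescence, 480/530 nm, EDTA stop; benchmarks: DMSO with and without IMP-1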
RanGTP-Impb inh: inhibitors of RanGTP-importin-beta interaction, primary screen, biochemical, FRET, CFP-Ran, YFP-importin-beta, homogeneous | cell-free CFP-Ran/YFP-importin-beta FRET ratio | inhibition, % (no concentration beside the values) | 1.1% of 300,000 active;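 active = more than half of the replicate wells show a fall in the fluorescence ratio signal beyond about 16%, limit read from the data, passing the limit was not always enough; inconclusive = exactly half of the replicate wells pass the set limit; inactive = fewer than half of replicates pass the limit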;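 note: 0% = DMSO wells and 100% = Ran loaded with GDP instead of GTP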
* hit, by the source's call; ? = inconclusive; . = no result given. Sampled rows, rich in hits. Any-hit rate of the full collection: about 2.6%.

SMILES | Runt-SMMHC FRET | VIM-2 inhibitor | Runt-CBFb FRET | IMP-1 inhibitor | RanGTP-Impb inh
COc1cc(OC)c(OC)cc1CN1CCSCC1 | . | -1.9 | . | -1.5 | -2.0
COCCNS(=O)(=O)c1ccc2c3c(cccc13)C(=O)N2C | 90.5 | -1.6 | -15.4 | -1.7 | 22.5*
CCCCN(CC)CCCNC(=O)c1cc2c(=O)[nH]c3ccccc3c2s1 | . | 11.3* | . | -2.5 | -3.8
COc1ccccc1NC(=O)c1cc(S(=O)(=O)NC2CCCC2)ccc1F | . | -0.9 | . | -1.0 | 4.5
N#CC1=C(N)Oc2cc(N)ccc2C1c1ccc(Cl)cc1 (stereo not drawn) | . | 0.0 | . | -0.4 | 60.9*
O=C1Nc2ccccc2S/C1=C/Nc1cccc(Cl)c1 | -47.8 | 7.8* | 3.9 | -1.9 | -2.2
CCCNC(=S)Nc1ccc2nc(-c3ccccn3)c(-c3ccccn3)nc2c1 | -22.6 | -2.6 | . | -4.0 | 27.5*
COCCN1C=C(C(=O)OC)C(c2ccc3c(c2)OCO3)C(C(=O)OC)=C1 | 23.5 | -3.2 | 8.6 | -4.2 | -1.2
CN(C)c1ccc(CNC(=O)CCS(=O)(=O)c2ccc3c(c2)oc(=O)n3C)cc1 | . | -0.6 | . | -1.4 | -0.1
CCOC(=O)c1cc2c(=O)n3ccccc3nc2n(Cc2ccccc2)c1=N | 62.6* | -1.1 | 18.4 | 0.5 | 188.2*
O=C(OCCNc1nc(-c2ccccc2)nc2ccccc12)c1ccncc1 | -1.1 | 9.6* | -0.7 | -5.1 | -0.9
Cc1c(-n2c(-c3ccccc3Cl)n[nH]c2=S)c(=O)n(-c2ccccc2)n1C | 3.3 | 74.0* | 9.2 | -4.8 | -0.3
CCN(CC)c1ccc(-c2sc(Nc3ccccc3)n[n+]2-c2ccc(F)cc2)cc1 | . | 3.1 | . | 5.0* | ?
O=C(O)CCN1C(=O)C2C3CC(C2C1=O)C1C(c2ccccc2)c2sc(=O)[nH]c2SC31 (stereo not drawn) | -0.7 | 0.2 | 12.0 | -1.8 | 21.0*
Cc1ccc2nc(NCCCO)nc(-c3ccccc3)c2c1 | 58.6 | -3.4 | 28.8 | -5.9 | 30.0*
COc1ccc(N2CCN(CCNC(=O)Nc3ccc(C)cc3Cl)CC2)cc1 | . | 2.6 | . | 0.0 | ?
CC1=NN2C(=N)/C(=C\c3cc(C)n(-c4ccccc4)c3C)C(=O)N=C2S1 | 4.3 | 1.9 | -7.3 | -0.4 | 39.4*
CC(=O)NCCn1c(SCC(=O)NC2CCCCC2)nc2ccccc2c1=O | 0.2 | -0.9 | 0.6 | -1.1 | 18.1*
CN1CCc2c(sc(NC(=O)c3cc4cc([N+](=O)[O-])ccc4s3)c2C(N)=O)C1 | 17.2 | -0.7 | 5.0 | -2.0 | 3.6
Cc1ccc(S(=O)(=O)NCC(C)n2cncn2)cc1 (stereo not drawn) | . | -1.9 | . | -3.1 | 2.3
Cn1c2ccccc2c2nnc(NN)nc21 | 1.5 | 0.4 | 7.5 | -2.4 | -2.3
O=C(N/N=C/c1ccncc1)c1sc2ccccc2c1Cl | . | 8.9* | . | -2.4 | 1.1
Cc1nn(-c2ccccc2)c2c1C(c1ccc(F)cc1F)C(C#N)=C(N)O2 (stereo not drawn) | -0.4 | -0.8 | -2.1 | -1.4 | -3.1
Cc1cccc(NC(=O)Cc2ccc(-c3ccccc3)cc2)n1 | . | -0.4 | . | 11.6* | -4.3
CCOC(=O)CNS(=O)(=O)c1ccc2c3c(cccc13)C(=O)N2CC | 86.5* | 2.6 | 0.5 | -1.6 | 21.3*
SMILES | Runt-SMMHC FRET | VIM-2 inhibitor | Runt-CBFb FRET | IMP-1 inhibitor | RanGTP-Impb inh
CCN(CC)c1ccc(/C=C(\C#N)C(N)=O)cc1 | 63.0* | -0.1 | 29.4 | -1.9 | .
COc1ccc(Nc2c3ccccc3nc3ccccc23)cc1 | . | 9.2* | . | -4.2 | 66.7*
COc1cccc(NC(=O)CN(C)C(=O)c2oc3c(ccc4ccccc43)c2C)c1 | . | . | . | . | 0.4
Cc1cc(N(C)Cc2ccccc2)nc2cc(O)ccc12 | . | 2.6 | . | 0.8 | 7.3
NC(=S)Nc1ccc(Oc2ccc(NC(N)=S)cc2)cc1 | -6.3 | -1.5 | 0.9 | 14.6* | 0.3
CCC(NC(=O)OCc1ccccc1)C(=O)Oc1ccc2ccc(=O)oc2c1 (stereo not drawn) | . | -2.0 | . | -1.6 | 21.5*
Cc1cc(=O)oc2cc(Nc3ccccc3)ccc12 | 40.1 | 0.7 | 22.9 | 0.4 | 4.3
NCc1cc2c3c(c1)CCCN3CCC2 | . | 9.0* | . | -2.1 | 13.1
COC(=O)C1(Cc2ccccc2)NC(c2ccc(F)cc2)C2C(=O)N(C)C(=O)C21 (stereo not drawn) | -2.0 | -2.3 | -3.6 | -4.0 | 4.3
